Measured values reported in ChEMBL document CHEMBL1629683, “HIV-1 protease codon 36 polymorphisms and differential development of resistance to nelfinavir, lopinavir, and atazanavir in different HIV-1 subtypes” (Antimicrob Agents Chemother, 2010).
pEC50: −log10 of the molar value. Calls of active or inactive are those of the source. The rule behind the calls is not given here.

Tests used:
[1] = system: Human immunodeficiency virus 1; experiment: Antiviral activity against HIV1 subtype C harboring protease L10R, M46I, I54V, V82S mutant gene and polymorphism at M36 position infected in human cord blood mononuclear cells assessed as inhibition of viral replication […]; format: functional, organism-based; conditions: Human immunodeficiency virus 1, subtype C
Summary of the method: (§1)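 Cord blood mononuclear cells were PHA-stimulated for 72 h in RPMI 1640 with 10% FBS and IL-2. Cells were infected for 2 h with week-0 clonal virus or PI-selected virus (weeks 25 and 35 of selection). They were plated at 5 × 10⁵ cells/well with PI at 0.04 nM to 10 μM. Drug-containing medium was replenished on day 3, supernatant RT activity was read on day 7, and EC₅₀ was derived.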

[2] = system: Human immunodeficiency virus 1; experiment: Selectivity ratio of EC50 for HIV1 subtype C harboring protease L32I, M46I/M, L76V mutant gene and polymorphism at I36 position to EC50 for wild type HIV1 subtype C; format: functional
[3] = system: Human immunodeficiency virus 1; experiment: Antiviral activity against HIV1 subtype B harboring protease polymorphism at M36 position and L10F, V82A mutant gene infected in human cord blood mononuclear cells assessed as inhibition of viral replication after 48 hrs by luciferase reporter gene assay; format: functional, organism-based; conditions: Human immunodeficiency virus 1, subtype B
[4] = system: Human immunodeficiency virus 1; experiment: Selectivity ratio of EC50 for HIV1 subtype CRF02_AG harboring protease M46, I47A, I84V mutant gene and polymorphism at I36 position to EC50 for wild type HIV1 subtype CRF02_AG; format: functional
[5] = system: Human immunodeficiency virus 1; experiment: Antiviral activity against HIV1 subtype CRF02_AG harboring protease M46, I47A, I84V mutant gene and polymorphism at I36 position infected in human cord blood mononuclear cells assessed as inhibition of viral replication on day 7 by RT activity assay; conditions: Human immunodeficiency virus 1, subtype CRF02_AG, 7 days
[6] = system: Human immunodeficiency virus 1; experiment: Antiviral activity against HIV1 subtype CRF02_AG harboring protease L76V, M46I, I84V mutant gene and polymorphism at M36 position infected in human cord blood mononuclear cells assessed as inhibition of viral replication […]; format: functional, organism-based; conditions: Human immunodeficiency virus 1, subtype CRF02_AG; summary of the method: as §1
[7] = system: Human immunodeficiency virus 1; experiment: Selectivity ratio of EC50 for HIV1 subtype CRF02_AG harboring protease L76V, M46I, I84V mutant gene and polymorphism at M36 position to EC50 for wild type HIV1 subtype CRF02_AG; format: functional
[8] = system: Human immunodeficiency virus 1; experiment: Selectivity ratio of EC50 for HIV1 subtype C harboring protease L10R, M46I, I54V, V82S mutant gene and polymorphism at M36 position to EC50 for wild type HIV1 subtype C; format: functional
[9] = system: Human immunodeficiency virus 1; experiment: Antiviral activity against HIV1 subtype C harboring protease L32I, M46I/M, L76V mutant gene and polymorphism at I36 position infected in human cord blood mononuclear cells assessed as inhibition of viral replication after 48 hrs by luciferase reporter gene assay; format: functional, organism-based; conditions: Human immunodeficiency virus 1, subtype C
[10] = system: Human immunodeficiency virus 1; experiment: Antiviral activity against HIV1 subtype C harboring protease E35G mutant gene and polymorphism at I36 position infected in human cord blood mononuclear cells assessed as inhibition of viral replication […]; format: functional, organism-based; conditions: Human immunodeficiency virus 1, subtype C; summary of the method: as §1
[11] = system: Human immunodeficiency virus 1; experiment: Antiviral activity against HIV1 subtype B harboring protease polymorphism at M36 position M46I, I50L, N88S mutant gene infected in human cord blood mononuclear cells assessed as inhibition of viral replication […]; format: functional, organism-based; conditions: Human immunodeficiency virus 1, subtype B; summary of the method: as §1
[12] = system: Human immunodeficiency virus 1; experiment: Antiviral activity against HIV1 subtype CRF02_AG harboring protease polymorphism at I36 position and I50FILV, A71V mutant gene infected in human cord blood mononuclear cells assessed as inhibition of viral replication […]; format: functional, organism-based; conditions: Human immunodeficiency virus 1, subtype CRF02_AG; summary of the method: as §1
[13] = system: Human immunodeficiency virus 1; experiment: Antiviral activity against HIV1 subtype C harboring protease L23I, M46I/M, L89T mutant gene and polymorphism at M36 position infected in human cord blood mononuclear cells assessed as inhibition of viral replication […]; format: functional, organism-based; conditions: Human immunodeficiency virus 1, subtype C; summary of the method: as §1
[14] = system: Human immunodeficiency virus 1; experiment: Antiviral activity against HIV1 subtype B harboring protease polymorphism at I36 position and M46I, I50L, N88S mutant gene infected in human cord blood mononuclear cells assessed as inhibition of viral replication […]; format: functional, organism-based; conditions: Human immunodeficiency virus 1, subtype B; summary of the method: as §1
[15] = system: Human immunodeficiency virus 1; experiment: Antiviral activity against HIV1 subtype CRF02_AG harboring protease polymorphism at M36 position and I50FILV, A71V mutant gene infected in human cord blood mononuclear cells assessed as inhibition of viral replication […]; format: functional, organism-based; conditions: Human immunodeficiency virus 1, subtype CRF02_AG; summary of the method: as §1
[16] = system: Human immunodeficiency virus 1; experiment: Antiviral activity against wild type HIV1 subtype C infected in human cord blood mononuclear cells assessed as inhibition of viral replication after 48 hrs by luciferase reporter gene assay; format: functional, organism-based; conditions: Human immunodeficiency virus 1, subtype C
[17] = system: Human immunodeficiency virus 1; experiment: Selectivity ratio of EC50 for HIV1 subtype C harboring protease polymorphism at I36 position to EC50 for wild type HIV1 subtype C; format: functional
[18] = system: Human immunodeficiency virus 1; experiment: Antiviral activity against HIV1 subtype B harboring protease polymorphism at I36 position infected in human TZM-bl cells assessed as inhibition of viral replication after 48 hrs by luciferase reporter gene assay; format: functional, organism-based
Summary of the method: (§2)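 TZM-bl cells (10⁴/well) in DMEM with 10% FBS were infected with the week-0 or week-35 polymorphic variant. After 48 h, cells were PBS-rinsed and lysed, and luciferase activity was read as relative light units. Results are means of three independent experiments run in duplicate.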

[19] = system: Human immunodeficiency virus 1; experiment: Antiviral activity against HIV1 subtype B harboring protease D30N, M46I, A71T and V77I mutant gene and polymorphism at M36 position of protease infected in human cord blood mononuclear cells assessed as inhibition of viral replication […]; format: functional, organism-based; conditions: Human immunodeficiency virus 1, subtype B; summary of the method: as §1
[20] = system: Human immunodeficiency virus 1; experiment: Antiviral activity against HIV1 subtype CRF02_AG harboring protease polymorphism at I36 position and M46 mutant gene infected in human cord blood mononuclear cells assessed as inhibition of viral replication on day 7 by RT activity assay; conditions: Human immunodeficiency virus 1, subtype CRF02_AG, 7 days
[21] = system: Human immunodeficiency virus 1; experiment: Selectivity ratio of EC50 for HIV1 subtype C harboring protease L23I, M46I, L89T and polymorphism at M36 position to EC50 for wild type HIV1 subtype C M36
[22] = system: Human immunodeficiency virus 1; experiment: Selectivity ratio of EC50 for HIV1 subtype CRF02_AG harboring protease L33I, M46I, A71T mutant gene and polymorphism at M36 position to EC50 for wild type HIV1 subtype CRF02_AG; format: functional
[23] = system: Human immunodeficiency virus 1; experiment: Antiviral activity against wild type HIV1 subtype CRF02_AG infected in human cord blood mononuclear cells assessed as inhibition of viral replication after 48 hrs by luciferase reporter gene assay; format: functional, organism-based; conditions: Human immunodeficiency virus 1, subtype CRF02_AG
[24] = system: Human immunodeficiency virus 1; experiment: Antiviral activity against HIV1 subtype CRF02_AG harboring protease L33I, M46I, A71T mutant gene and polymorphism at M36 position infected in human cord blood mononuclear cells assessed as inhibition of viral replication […]; format: functional, organism-based; conditions: Human immunodeficiency virus 1, subtype CRF02_AG; summary of the method: as §1
[25] = system: Human immunodeficiency virus 1; experiment: Selectivity ratio of EC50 for HIV1 subtype B harboring protease polymorphism at M36 position infected in human cord blood mononuclear cells to EC50 for HIV1 subtype B harboring protease polymorphism at I36 position infected in human cord blood mononuclear cells; format: functional
[26] = system: Human immunodeficiency virus 1; experiment: Antiviral activity against HIV1 subtype CRF02_AG harboring protease polymorphism at I36 position infected in human TZM-bl cells assessed as inhibition of viral replication after 48 hrs by luciferase reporter gene assay; format: functional, organism-based; summary of the method: as §2
[27] = system: Human immunodeficiency virus 1; experiment: Antiviral activity against HIV1 subtype C harboring protease L23I, M46I, L89T mutant gene and polymorphism at M36 position infected in human cord blood mononuclear cells assessed as inhibition of viral replication […]; format: functional, organism-based; conditions: Human immunodeficiency virus 1, subtype C; summary of the method: as §1
[28] = system: Human immunodeficiency virus 1; experiment: Selectivity ratio of EC50 for HIV1 subtype CRF02_AG harboring protease polymorphism at I36 position and M46 mutant gene to EC50 for wild type HIV1 subtype CRF02_AG; format: functional
[29] = system: Human immunodeficiency virus 1; experiment: Selectivity ratio of EC50 for HIV1 subtype B harboring protease D30N, M46I, A71T and V77I mutant gene and polymorphism at M36 position to EC50 for wild type HIV1 subtype B; format: functional
[30] = system: Human immunodeficiency virus 1; experiment: Antiviral activity against HIV1 subtype B harboring protease polymorphism at M36 position infected in human TZM-bl cells assessed as inhibition of viral replication after 48 hrs by luciferase reporter gene assay; format: functional, organism-based; summary of the method: as §2
[31] = system: Human immunodeficiency virus 1; experiment: Antiviral activity against wild type HIV1 subtype B infected in human cord blood mononuclear cells assessed as inhibition of viral replication after 48 hrs by luciferase reporter gene assay; format: functional, organism-based; conditions: Human immunodeficiency virus 1, subtype B
[32] = system: Human immunodeficiency virus 1; experiment: Antiviral activity against HIV1 subtype C harboring protease D30N, E35G, I85V, L90M mutant gene and polymorphism at I36 position infected in human cord blood mononuclear cells assessed as inhibition of viral replication […]; format: functional, organism-based; conditions: Human immunodeficiency virus 1, subtype C; summary of the method: as §1
[33] = system: Human immunodeficiency virus 1; experiment: Antiviral activity against HIV1 subtype B harboring protease D30N, L33I, M46I, N88D mutant gene and polymorphism at I36 position infected in human cord blood mononuclear cells assessed as inhibition of viral replication […] by […]; format: functional, organism-based; conditions: Human immunodeficiency virus 1, subtype B; summary of the method: as §1

With Cc1cccc(C)c1OCC(=O)N[C@@H](Cc1ccccc1)[C@@H](O)C[C@H](Cc1ccccc1)NC(=O)[C@H](C(C)C)N1CCCNC1=O [LOPINAVIR] the pEC50 [1] was 6.38, the “Ratio EC50” value [2] was 46 and the pEC50 [3] was 6.71. For the same compound, the “Ratio EC50” value [4] was 101, the pEC50 [5] was 5.83 and the pEC50 [6] was 6.87. The “Ratio EC50” value [7] was 22, the “Ratio EC50” value [8] was 190 and the pEC50 [9] was 6.80.
COC(=O)N[C@H](C(=O)N[C@@H](Cc1ccccc1)[C@@H](O)CN(Cc1ccc(-c2ccccn2)cc1)NC(=O)[C@@H](NC(=O)OC)C(C)(C)C)C(C)(C)C [ATAZANAVIR] showed a pEC50 [10] of 8.43, a pEC50 [11] of 6.74 and a pEC50 [12] of 7.73. It also gave a pEC50 [13] of 7.06, a pEC50 [14] of 8.15 and a pEC50 [15] of 8.03.
In the case of Cc1c(O)cccc1C(=O)N[C@@H](CSc1ccccc1)[C@H](O)CN1C[C@H]2CCCC[C@H]2C[C@H]1C(=O)NC(C)(C)C [NELFINAVIR], the pEC50 [16] was 8.78, the “Ratio EC50” value [17] was 1158 and the Activity [18] was “Active”. For the same compound, the pEC50 [19] was 5.94, the pEC50 [20] was 7.26 and the “Ratio EC50” value [21] was 163. For the same compound, the “Ratio EC50” value [22] was 35, the pEC50 [23] was 8.24 and the pEC50 [24] was 6.69. The “Ratio EC50” value [25] was 2, the Activity [26] was “Active” and the pEC50 [27] was 6.57. For the same compound, the “Ratio EC50” value [28] was 6, the “Ratio EC50” value [29] was 70 and the Activity [30] was “Active”. For the same compound, the pEC50 [31] was 8.01, the pEC50 [32] was 5.46 and the pEC50 [33] was 5.83.
